Compounds with a hit are over-represented: about 3.5% of the library has one in this group of screens.
MrgX1 allo act: human MrgX1 positive allosteric modulation, primary screen. Q96LB2. MrgX1-HEK293, Fluo-4 calcium flux, FDSS; active compounds read high. B-score at 10 µM. 310,000 compounds, 0.63% hits;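 active = plate-corrected calcium response at least 3 library SD above typical, normal starting fluorescence, not activating the receptor alone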;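 note: compound read alongside a low EC10 to EC30 dose of BAM8-22 agonist; peak minus trough fluorescence over baseline measured at the second addition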
Target sequence (Q96LB2 whole entry, looked up): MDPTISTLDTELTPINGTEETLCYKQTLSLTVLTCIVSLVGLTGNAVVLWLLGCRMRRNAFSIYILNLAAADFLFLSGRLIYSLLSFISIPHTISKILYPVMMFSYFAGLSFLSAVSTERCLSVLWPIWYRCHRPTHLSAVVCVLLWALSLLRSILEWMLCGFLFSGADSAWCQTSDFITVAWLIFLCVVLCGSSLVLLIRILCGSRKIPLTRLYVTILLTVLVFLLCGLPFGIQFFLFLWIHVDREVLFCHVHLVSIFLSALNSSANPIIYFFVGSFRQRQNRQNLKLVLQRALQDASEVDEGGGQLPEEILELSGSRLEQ
MrgX1 agonist: agonists of human MrgX1 receptor. MrgX1-HEK293 cells, Fluo-4 calcium fluorescence, agonist mode; active compounds read high. Q96LB2. B-score at 10 µM. 310,000 compounds, 0.44% hits. AID 588627;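 active = calcium response B-score plate-corrected fluorescence ratio at least 3 library SD, with starting fluorescence B-score inside 5 SD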
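times = overnight plating, then 30 min 37 °C plus 30 min room-temperature dye loading | assay system = stable human MrgX1 HEK293 cell line | input = fifteen thousand cells per well | signal = kinetic calcium dye fluorescence, Fluo-4 NW | dosing = compound delivered in addition one of three | read-out = B-scored fluorescence response ratio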
RGS4 block: inhibitors of human RGS4; 310,000 compounds, 0.45% hits; B-score at 10 µM; P49798; HEK293 M3R/RGS4 inducible, Fluo-4 calcium flux; active compounds read high; triggered by carbachol at its EC20;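 active = B-score, a plate-corrected calcium signal, over three deviations above library mean, with baseline fluorescence within five deviations of library mean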;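 note: RGS4 expression induced by doxycycline in cells with stable M3 receptor; B-score is computed from the integrated fluorescence ratio over baseline after carbachol; higher B-score means a larger calcium signal and so more RGS4 inhibition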
Target sequence (P49798 whole entry, looked up): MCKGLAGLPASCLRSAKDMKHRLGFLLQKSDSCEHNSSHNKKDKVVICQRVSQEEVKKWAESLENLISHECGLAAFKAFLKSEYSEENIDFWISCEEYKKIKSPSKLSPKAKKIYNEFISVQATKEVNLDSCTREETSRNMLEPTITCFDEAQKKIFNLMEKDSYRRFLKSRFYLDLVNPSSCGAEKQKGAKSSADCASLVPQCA
MrgX1 antagonist: antagonists of human MrgX1 receptor | Q96LB2 | MRGX1-HEK293 calcium flux, Fluo-4, BAM8-22 antagonism; active compounds read low | B-score at 10 µM | 310,000 compounds, 1.3% hits | AID 588676;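 active = calcium-response B-score plate-corrected more than 3 library SD below zero, starting fluorescence within 5 deviations, no agonist response on first addition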;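 note: peak minus trough fluorescence over baseline after final BAM8-22 challenge near maximal dose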
RGS4 act: RGS4 potentiation or activation | HEK293 M3R/inducible RGS4, carbachol calcium flux Fluo4; active compounds read low | 310,000 compounds, 0.92% hits | B-score at 10 µM | AID 463111;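 active = B-score of the integrated calcium signal more than 4 SD below the library mean, with starting fluorescence not abnormally high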;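 note: negative B-score means reduced calcium response which marks RGS4 activation or potentiation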
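Also added: carbachol at ECmax as muscarinic agonist stimulus; Assay system: HEK293 cells with stable M3R and inducible RGS4; Timing: overnight RGS4 induction, 30 min dye load 37 °C, 20 min compound RT; Measured by: Fluo4-AM (2 µM) calcium-flux fluorescence, kinetic read.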
RGS4 block valid: validation of RGS4 inhibitors; shares compounds with RGS4 block; HEK293 M3R/RGS4, carbachol calcium Fluo-4 fluorescence; carbachol added at its EC20; 0 = buffer wells, 100 = carbachol control; calcium response, % at 10 µM; 1,700 compounds, 65% hits;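 active = duplicate-averaged calcium response above the buffer-only control mean plus 5 SD of those controls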;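 note: integrated fluorescence ratio F max minus min over baseline F0; higher response in RGS4-induced cells means RGS4 inhibition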
M3R Ca ctr: counter-screen for RGS4 inhibitors: effect in non-induced cells. shares compounds with RGS4 block. HEK293 M3R non-induced, carbachol calcium Fluo-4; submaximal (EC20) carbachol stimulus; buffer wells 0%, carbachol control wells 100%. activity (percent), % at 10 µM. 1,900 compounds, 20% hits; call rule not given here;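 note: RGS4 induction absent so cells express M3R without RGS4; higher means more calcium signal and flags a non-specific hit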
RGS4 inh ctr2: signal in non-induced cells without carbachol, RGS4 inhibitor counter-screen. HEK293 M3R/RGS4 non-induced, Fluo-4 calcium, no carbachol; normalised: buffer wells 0%, carbachol wells 100%. shares compounds with RGS4 block. 1,900 compounds, 22% hits. calcium response (agonist-mode artifact), % at 10 µM;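 active = duplicate-averaged calcium rise in uninduced cells above buffer wells' mean plus 5 SD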
The depositor's hits bear a star; i = inactive; x = no result given.

SMILES	MrgX1 allo act	MrgX1 agonist	RGS4 block	MrgX1 antagonist	RGS4 act	RGS4 block valid	M3R Ca ctr	RGS4 inh ctr2
COc1ccc(NS(=O)(=O)c2cc3c4c(c2)CCN4C(=O)CC3)cc1OC	i	i	i	i	i	x	x	x
O=C1C(=O)N(Cc2ccccc2)C(=O)N1CCN1C(=O)c2ccccc2C1=O	i	i	i	i	i	x	x	x
C/C(=N\N=C(/N)SC1CC(=O)N(c2ccc(Cl)c(Cl)c2)C1=O)c1cccs1 (stereo unspecified)	i	i	6.36*	i	i	5.5%*	i	i
CCCCCCOc1ccc(N2C(=O)CC(S/C(N)=N/N=C(\C)c3cccs3)C2=O)cc1 (stereo unspecified)	i	i	7.5*	i	i	i	i	i
CC1CCN(c2c(NCC3CCC(C(=O)NCc4ccccc4)CC3)c(=O)c2=O)CC1 (stereo unspecified)	i	i	i	i	i	x	i	i
Clc1ccc(C2=Nn3c(nnc3-c3n[nH]c4c3CCC4)SC2)cc1Cl	i	i	10.4*	i	i	24.0%*	i	i
Cc1ccc2nc(Cl)c(C#N)cc2c1	i	i	i	i	i	x	x	x
Brc1ccccc1OCCCOc1cccc2cccnc12	i	i	i	i	i	x	x	x
COc1ccccc1CNCC(=O)Nc1ccc(N(C)C)cc1	i	i	i	i	i	x	x	x
Cc1ccc(C(=O)N/C(=C\c2ccccc2)C(=O)NCc2cccnc2)cc1	i	i	i	i	i	i	i	i
COC(=O)/C=C/C(=O)Nc1cccc(C(F)(F)F)c1	i	i	6.69*	i	i	13.0%*	44.0%*	i
O=C1/C(=C/c2cccc(Br)c2)SC(=S)N1CCC(=O)N(CCO)c1ccccc1	i	i	5.27*	i	i	16.0%*	34.0%*	i
COc1cccc(/C=C/C(=O)c2cccc([N+](=O)[O-])c2)c1OC	i	i	i	i	i	x	x	x
O=c1[nH]cnc2onc(-c3ccc(F)cc3)c12	i	i	i	i	i	x	x	x
O=C(c1cc(-c2ccccn2)nc2ccc(Br)cc12)N1CCc2ccccc2C1	x	x	i	x	i	x	x	x
Cc1cc(=O)[nH]c(SCC(=O)Nc2nc(-c3ccccc3)cs2)n1	i	i	i	i	i	x	i	i
O=c1[nH]c(=O)c2cn[nH]c2[nH]1	i	i	x	i	x	x	x	x
CCc1ccc(OCCNC(=O)c2ccccc2SCc2ccc(F)cc2)cc1	i	i	i	i	i	x	x	x
CCOC(=O)/C(=C/c1ccc(OC(=O)c2ccccc2)cc1)C(C)=O	i	i	i	i	i	x	i	8.5%*
CCOC(=O)N1CCN(C(=O)CSCC(=O)Nc2nc(-c3ccccc3)cs2)CC1	i	i	i	i	i	x	x	x
CCOC(=O)c1c(C)[nH]c(C(=O)CN2C(=O)NC(C)(c3ccc(C)cc3)C2=O)c1C (stereo unspecified)	i	i	i	i	i	i	i	7.5%*
CC(NCc1ccc(S(N)(=O)=O)cc1)C(=O)Nc1cccc(Cl)c1 (stereo unspecified)	i	i	i	i	i	x	x	x
O=C(Cn1ccc(C(F)(F)F)n1)N=Nc1c(O)[nH]c2ccc(Br)cc12	i	i	4.74*	i	i	32.5%*	i	i
COCCCn1cnc2c(c1=O)c1nc3ccccc3nc1n2-c1ccc(C)cc1	i	i	i	i	i	x	x	x
CC1CCCN(C(=O)C(=O)c2cn(CC(=O)N3CCCCCC3)c3ccccc23)C1 (stereo unspecified)	i	i	i	i	i	x	x	x
SMILES	MrgX1 allo act	MrgX1 agonist	RGS4 block	MrgX1 antagonist	RGS4 act	RGS4 block valid	M3R Ca ctr	RGS4 inh ctr2
Cc1ccc([N+](=O)[O-])cc1N(CC(=O)Nc1ccc(S(=O)(=O)Nc2cccc(C(F)(F)F)c2)cc1)S(C)(=O)=O	i	i	7.24*	i	i	22.0%*	i	i
Cc1cc(C)nc(SCc2ccc(C(=O)N/N=C/c3ccco3)cc2)n1	i	i	i	i	i	x	x	x
N=C1/C(=C/c2cccn2Cc2ccc(Cl)cc2)C(=O)N=C2SC=CN12	i	i	8.38*	i	i	5.0%*	i	i
CC1(c2ccc(OC(F)F)cc2)NC(=O)N(CC(=O)Nc2ccc(F)cc2)C1=O (stereo unspecified)	i	i	i	i	i	x	x	x
S=C(NCc1cccnc1)Nc1ccc(Oc2ccccc2)cc1	i	i	i	i	i	x	x	x
Cc1cc(C)nc(SCCN2CCCCC2)n1	i	i	i	i	i	x	x	x
Cc1csc(NC(=O)c2ccc(Cl)nc2)n1	i	i	i	i	i	x	x	x
COc1cc(/C=C/C(=O)c2ccc([N+](=O)[O-])o2)ccc1O	i	i	8.73*	i	i	39.0%*	i	i
CC(C)[C@H](NC(=O)c1ccccc1Cl)C(=O)OCc1cc([N+](=O)[O-])cc2c1OCOC2	i	i	i	i	i	x	x	x
CCOC(=O)c1ccc(NC(=S)NCCc2ccccc2)cc1	i	i	i	i	i	x	x	x
CCOc1ccc(-n2ccnc(SCC(=O)NCCc3ccccc3)c2=O)cc1	i	i	i	i	i	x	x	x
CCC(=O)Nc1nnc(SCC(=O)NC2CCCC2)s1	i	i	i	i	i	x	x	x
Cc1ccsc1CN(C)C(=O)c1ccc(Oc2ccccc2)cc1	i	i	i	i	i	x	x	x
Cc1ccc2nc(NNC(=O)c3ccc(S(=O)(=O)N4CCc5ccccc5C4)cc3)sc2c1	i	i	i	i	i	x	i	i
Cc1ccc(N(Cc2cc3ccc(C)cc3[nH]c2=O)C(=O)c2ccco2)cc1	i	i	i	i	i	i	i	i
S=C(NCc1cccnc1)Nc1cccc(Cl)c1	i	i	i	i	i	x	x	x

Assay outcomes deposited in PubChem by Johns Hopkins Ion Channel Center.
